We go through 1 molecule from ChEMBL document CHEMBL5260824, “9-Deazapurines as Broad-Spectrum Inhibitors of the ABC Transport Proteins P-Glycoprotein, Multidrug Resistance-Associated Protein 1, and Breast Cancer Resistance Protein” (J Med Chem, 2017).

The nature of data set [1]: Reversal of SN-38 resistance in dog MDCK-II-BCRP cells assessed as SN-38 GI50 at 0.1 uM measured for 72 hrs by MTT assay. The format is functional. The note with it: Canis lupus familiaris. In a few lines:
(§1)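 Reversal assay: resistant lines (A2780/ADR, H69AR, MDCK II BCRP) and parental lines seeded as for MTT assay with modulator solutions of 1, 10 and 100 µM added (final 0.1, 1, 10 µM) and daunorubicin (P-gp, MRP1) or SN-38 (BCRP) at final 10 nM–10 µM. 72 h, MTT read-out; GI50 by variable-slope fit. Resistance factor = resistant/sensitive GI50; potentiation factor = GI50 without/with modulator.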
(In general: Tetrazolium dyes change colour on reduction, which living cells bring about.)

Data set [2] is described as follows: Potentiation factor, ratio of GI50 for SN-38 resistant dog MDCK-II-BCRP cells expressing BCRP cells to GI50 for reversal of SN-38 resistance in dog MDCK-II-BCRP cells assessed as SN-38 GI50 at 1 uM (reference value: 1 uM). The format is functional, Canis lupus familiaris. In a few lines:
as §1

A further data set concerns MDCK-II. The data set is described as follows: Antiproliferative activity against dog MDCK-II cells assessed as reduction in cell viability measured for 72 hrs bt MTT assay. The class given is functional. The note with it: Canis lupus familiaris.
The nature of data set [3]: Reversal of drug resistance in dog MDCK-II-BCRP cells expressing BCRP. The class given is functional, cell-based, Canis lupus familiaris. In a few lines: (§2)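 Cells seeded per well (A2780/ADR 8,000; H69AR 20,000; MDCK II BCRP 3,000) with test compound at 1, 10 or 100 µM solutions added before cells. Daunorubicin (P-gp, MRP1) or SN-38 (BCRP) added to final 10 nM–10 µM. 72 h at 37 °C, then MTT viability read at 570 nm. GI50 from variable-slope nonlinear fits, compared with parental lines; three independent experiments in duplicate.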

The next data set deals with P-gp (ABCB1) (Homo sapiens, UniProt P08183). The data set can be described thus: Inhibition of P-gp (unknown origin) at 10 uM incubated for 30 mins by calcein AM analysis relative to control. The note with it: probe calcein AM. In a few lines: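 A2780/ADR cells (doxorubicin-selected, P-gp overexpressing), about 30,000 per well in Krebs-HEPES buffer pH 7.4, incubated 30 min at 37 °C with compound (100 nM–100 µM added solutions). Calcein AM (3.125 µM solution added) then fluorescence read every 60 s at 37 °C, ex 485/em 520 nm; slope over minutes 5–30 plotted vs log concentration. Cyclosporine A 10 µM = 100% inhibition, buffer = 0%.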

Data set [4] has as its system H69AR. The data set is described as follows: Potentiation factor, ratio of GI50 for daunorubicin resistant human NCI-H69AR cells expressing MRP1 cells to GI50 for reversal of daunorubicin resistance in human NCI-H69AR cells assessed as daunorubicin GI50 at 1 uM (reference value: 1 uM). The class given is functional. In a few lines: as §1
Data set [5] in a line: Potentiation factor, ratio of GI50 for SN-38 resistant dog MDCK-II-BCRP cells expressing BCRP cells to GI50 for reversal of SN-38 resistance in dog MDCK-II-BCRP cells assessed as SN-38 GI50 at 10 uM (reference value: 1 uM). The class given is functional, Canis lupus familiaris. In a few lines:
as §1

In data set [6] the test system is H69AR. The data set is described as follows: Reversal of Daunorubicin resistance in human NCI-H69AR cells assessed as Daunorubicin GI50 at 10 uM measured for 72 hrs by MTT assay. The format is functional. Put shortly:
as §1

Data set [7] relates to MRP1. The data set is described as follows: Therapeutic index, ratio of GI50 for antiproliferative activity against human NCI-H69AR cells to IC50 for inhibition of MRP1 in human NCI-H69AR cells. The format is toxicity, cell-based. Put shortly:
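Ratio of MTT-assay GI50 to transport-inhibition IC50, both in the resistant line. GI50 comes from 72 h exposure at 37 °C to dilutions up to 1000 µM, with medium as 100% and 10% DMSO as 0% viability. IC50 comes from calcein AM (A2780/ADR), daunorubicin (H69AR) or pheophorbide A (MDCK II BCRP) accumulation.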

The next data set deals with NCI-H69. The data set can be described thus: Antiproliferative activity against human NCI-H69 cells assessed as reduction in cell viability measured for 72 hrs bt MTT assay. The format is functional.
The nature of data set [8]: Inhibition of daunorubicin sensitive human A2780 ADR cells expressing P-gp measured for 72 hrs by MTT assay. The class given is functional. In a few lines:
as §1

For data set [9], the target named is MRP1 (Homo sapiens, UniProt P33527). The data set is described as follows: Inhibition of MRP1 in human NCI-H69AR cells at 10 uM incubated for 180 mins in presence of daunorubicin by flow cytometry analysis relative to control. The class given is cell-based. Conditions: probe daunorubicin. In a few lines:
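H69AR cells (doxorubicin-selected small cell lung cancer, RPMI-1640/20% FBS), about 60,000 per well, preincubated 15 min with compound (100 nM–100 µM added solutions, in unsupplemented medium), then daunorubicin (30 µM solution added); steady state after 180 min, 37 °C, 5% CO2. Cells resuspended; flow cytometry, 488 nm excitation, FL3 (≥670 nm). Reference inhibitor 75 at 10 µM = 100%; Imax relative to it.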
On the technique in general: Flow cytometry measures light scatter and fluorescence of single cells or particles in a stream.

The nature of data set [10]: Reversal of Daunorubicin resistance in human A2780 ADR cells assessed as Daunorubicin GI50 at 1 uM measured for 72 hrs by MTT assay. The class given is functional. In a few lines: as §1
Data set [11] in a line: Reversal of Daunorubicin resistance in human A2780 ADR cells assessed as Daunorubicin GI50 at 10 uM measured for 72 hrs by MTT assay. The format is functional. In a few lines:
as §1

Data set [12] is described as follows: Reversal of SN-38 resistance in dog MDCK-II-BCRP cells assessed as SN-38 GI50 at 10 uM measured for 72 hrs by MTT assay. The class given is functional. Conditions: Canis lupus familiaris. In a few lines: as §1
A short description of data set [13]: Antiproliferative activity against dog MDCK-II-BCRP cells assessed as reduction in cell viability measured for 72 hrs bt MTT assay. Conditions: Canis lupus familiaris. The format is functional.
A short description of data set [14]: Reversal of Daunorubicin resistance in human A2780 ADR cells assessed as Daunorubicin GI50 at 0.1 uM measured for 72 hrs by MTT assay. The class given is functional. Put shortly: as §1
Data set [15] is described as follows: Antiproliferative activity against human A2780 ADR cells assessed as reduction in cell viability measured for 72 hrs bt MTT assay. The class given is functional.
The nature of data set [16]: Reversal of drug resistance in human A2780 ADR cells expressing P-gp. The format is functional, cell-based. Put shortly:
as §2

Data set [17] is described as follows: Reversal of SN-38 resistance in dog MDCK-II-BCRP cells assessed as SN-38 GI50 at 1 uM measured for 72 hrs by MTT assay. The format is functional. Conditions: Canis lupus familiaris. In a few lines: as §1
Data set [18] in a line: Potentiation factor, ratio of GI50 for daunorubicin resistant human A2780 ADR cells expressing P-gp cells to GI50 for reversal of daunorubicin resistance in human A2780 ADR cells assessed as daunorubicin GI50 at 1 uM by MTT assay (reference value: 1 uM). The format is functional. Put shortly:
as §1

A short description of data set [19]: Potentiation factor, ratio of GI50 for daunorubicin resistant human A2780 ADR cells expressing P-gp cells to GI50 for reversal of daunorubicin resistance in human A2780 ADR cells assessed as daunorubicin GI50 at 0.1 uM (reference value: 1 uM). The class given is functional. In a few lines:
as §1

A short description of data set [20]: Sensitization of human A2780 ADR cells expressing P-gp assessed as maximal sensitivity at 10 uM relative to control. The format is functional. Put shortly: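 Resistant lines were exposed to daunorubicin (A2780/ADR, H69AR) or SN-38 (MDCK II BCRP) over 10 nM–10 µM final, with or without modulator, for 72 h. Viability was read by MTT. Potentiation factor is GI50 without modulator over GI50 with modulator. Maximal sensitization is pf at 10 µM divided by the native resistance factor, in percent.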

Broadly, the GI50 is the concentration at which growth is held to half of that of the control. Broadly, the EC50 is the concentration needed to bring the measured effect to its halfway point. What is called inhibition is the drop in the measured response relative to a control, in per cent.

A value given as a limit tells only on which side of the number the result lay.

MRP1 (Homo sapiens, UniProt P33527), sequence (P33527 whole entry): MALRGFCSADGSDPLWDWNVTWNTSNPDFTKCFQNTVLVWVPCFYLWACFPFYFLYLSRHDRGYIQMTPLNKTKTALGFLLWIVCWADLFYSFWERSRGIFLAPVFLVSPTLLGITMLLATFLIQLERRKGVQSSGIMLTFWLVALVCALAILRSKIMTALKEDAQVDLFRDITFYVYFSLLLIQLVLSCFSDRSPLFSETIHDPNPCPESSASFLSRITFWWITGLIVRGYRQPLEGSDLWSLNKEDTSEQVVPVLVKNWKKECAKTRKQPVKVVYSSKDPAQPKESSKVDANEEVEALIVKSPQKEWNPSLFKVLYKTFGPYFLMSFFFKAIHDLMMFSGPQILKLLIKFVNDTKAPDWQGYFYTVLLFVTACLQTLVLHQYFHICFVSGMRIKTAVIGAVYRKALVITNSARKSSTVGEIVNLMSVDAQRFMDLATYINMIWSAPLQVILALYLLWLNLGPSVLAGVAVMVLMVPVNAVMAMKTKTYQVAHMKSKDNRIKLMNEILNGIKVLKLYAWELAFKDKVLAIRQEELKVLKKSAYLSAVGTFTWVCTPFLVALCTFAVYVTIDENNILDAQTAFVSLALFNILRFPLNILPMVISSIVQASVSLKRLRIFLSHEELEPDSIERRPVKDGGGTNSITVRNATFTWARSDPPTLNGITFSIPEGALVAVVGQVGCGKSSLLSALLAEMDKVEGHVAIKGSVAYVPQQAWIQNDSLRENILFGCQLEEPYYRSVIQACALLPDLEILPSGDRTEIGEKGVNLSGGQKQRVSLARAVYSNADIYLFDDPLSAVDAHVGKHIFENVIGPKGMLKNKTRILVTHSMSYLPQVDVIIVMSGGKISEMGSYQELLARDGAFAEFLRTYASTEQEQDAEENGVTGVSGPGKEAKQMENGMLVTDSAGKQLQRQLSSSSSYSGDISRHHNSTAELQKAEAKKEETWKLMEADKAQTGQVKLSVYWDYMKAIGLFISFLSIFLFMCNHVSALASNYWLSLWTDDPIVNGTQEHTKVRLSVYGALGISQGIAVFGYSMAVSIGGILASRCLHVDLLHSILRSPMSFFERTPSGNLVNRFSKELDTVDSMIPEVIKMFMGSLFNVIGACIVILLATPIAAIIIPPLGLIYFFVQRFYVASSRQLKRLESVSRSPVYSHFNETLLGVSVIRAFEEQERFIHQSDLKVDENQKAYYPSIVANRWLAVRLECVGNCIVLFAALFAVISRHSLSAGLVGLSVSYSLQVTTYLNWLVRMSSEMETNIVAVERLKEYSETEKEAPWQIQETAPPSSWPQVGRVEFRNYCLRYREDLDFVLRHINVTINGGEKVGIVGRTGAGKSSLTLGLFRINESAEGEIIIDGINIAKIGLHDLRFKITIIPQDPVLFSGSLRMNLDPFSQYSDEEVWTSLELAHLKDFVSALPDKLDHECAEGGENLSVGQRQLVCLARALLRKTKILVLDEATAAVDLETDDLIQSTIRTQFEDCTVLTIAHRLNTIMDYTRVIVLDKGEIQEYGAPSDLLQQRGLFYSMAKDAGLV
P-gp (ABCB1), sequence (P08183 whole entry): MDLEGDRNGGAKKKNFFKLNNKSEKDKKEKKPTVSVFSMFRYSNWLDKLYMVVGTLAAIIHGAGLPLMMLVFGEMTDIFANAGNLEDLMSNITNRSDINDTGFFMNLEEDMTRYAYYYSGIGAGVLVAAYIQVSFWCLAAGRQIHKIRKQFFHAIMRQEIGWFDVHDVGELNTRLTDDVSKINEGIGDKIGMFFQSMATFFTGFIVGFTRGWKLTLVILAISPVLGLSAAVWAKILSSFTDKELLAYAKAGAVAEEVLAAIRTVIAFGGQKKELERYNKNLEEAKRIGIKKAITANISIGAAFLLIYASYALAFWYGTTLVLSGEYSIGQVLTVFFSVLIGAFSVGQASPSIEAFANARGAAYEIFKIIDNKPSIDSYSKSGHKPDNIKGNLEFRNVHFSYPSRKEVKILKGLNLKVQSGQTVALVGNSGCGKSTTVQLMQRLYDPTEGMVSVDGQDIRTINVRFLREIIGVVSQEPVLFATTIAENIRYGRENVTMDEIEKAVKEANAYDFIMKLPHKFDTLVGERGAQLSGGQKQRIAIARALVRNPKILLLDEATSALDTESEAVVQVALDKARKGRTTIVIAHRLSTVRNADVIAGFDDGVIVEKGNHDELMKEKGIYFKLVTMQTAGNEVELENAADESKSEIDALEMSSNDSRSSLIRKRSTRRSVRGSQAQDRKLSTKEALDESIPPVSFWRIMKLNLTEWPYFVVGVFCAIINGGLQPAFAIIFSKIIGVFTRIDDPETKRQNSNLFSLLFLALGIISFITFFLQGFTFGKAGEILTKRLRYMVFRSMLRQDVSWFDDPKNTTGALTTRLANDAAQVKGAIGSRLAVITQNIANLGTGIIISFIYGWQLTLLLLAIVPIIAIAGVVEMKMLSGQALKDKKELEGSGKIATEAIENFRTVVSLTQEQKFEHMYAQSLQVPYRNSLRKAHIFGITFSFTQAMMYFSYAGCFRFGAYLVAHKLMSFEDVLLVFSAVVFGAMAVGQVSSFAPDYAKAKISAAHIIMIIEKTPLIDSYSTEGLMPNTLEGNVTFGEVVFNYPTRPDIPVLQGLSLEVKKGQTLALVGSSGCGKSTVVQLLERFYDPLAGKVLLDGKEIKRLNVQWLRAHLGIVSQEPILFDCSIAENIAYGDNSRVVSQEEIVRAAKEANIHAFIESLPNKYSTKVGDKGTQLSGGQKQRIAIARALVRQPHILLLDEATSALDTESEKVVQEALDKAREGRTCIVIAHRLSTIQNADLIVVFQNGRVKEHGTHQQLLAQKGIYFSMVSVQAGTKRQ

On to `N#Cc1cn(CCCc2ccccc2)c2c(N3CCN(CCc4c[nH]c5ccccc45)CC3)ncnc12`, for which the GI50 in data set [1] came to 916 nM; in the data set with MDCK-II, 37200 nM; with H69AR [6] it was 445 nM; in the data set on NCI-H69, 55400 nM; in data set [8], 10 nM; in data set [10] it was 58 nM. The GI50 in [11] was 44 nM; in data set [12], 61 nM; in [13], 23200 nM; in [14], 286 nM; in data set [15], 13700 nM; in [17], 211 nM. In addition, the PF in data set [2] is 8.1; in the data set with H69AR [4] it was 3.3; in data set [5] it was 28; in data set [19] it was 2. For the same molecule, the results for the EC50 in [3] and in [16] were 478 nM and 563 nM, respectively. Besides, at P-gp (ABCB1), the inhibition at 0.5 h, 10 µM was > 25%. In the data set on MRP1 [7], the selectivity ratio came to 303. Besides, the inhibition at 3 h, 10 µM on MRP1 [9] is > 25%. Further, the RatioGI50 in data set [18] came to 9.8. In addition, the Activity in [20] amounted to 24%.
